# Assay results taken from ChEMBL document CHEMBL4311951, “Potent and Preferential Degradation of CDK6 via Proteolysis Targeting Chimera Degraders” (J Med Chem, 2019).
# Calls of active or inactive are those of the source. The calls are words filed in the database; no cut-off is given here.
# Columns and labels:
# [1] = molecular target: Protein cereblon/Cyclin-dependent kinase 6 (Homo sapiens, UniProt Q00534+Q96SW2); test: Induction of CRBN-mediated CDK6 degradation in human U251 cells after 24 hrs by immunoblot analysis; type: cell-based
# [2] = species on record: Homo sapiens; test: Induction of cIAP-mediated CDK6 degradation in human U251 cells at 1 uM after 24 hrs by immunoblot analysis; type: cell-based
# [3] = species on record: Homo sapiens; test: Induction of cIAP-mediated CDK4 degradation in human U251 cells at 1 uM after 24 hrs by immunoblot analysis; type: cell-based
# [4] = system: Daoy; test: Induction of cIAP-mediated CDK6 degradation in human DAOY cells at 1 uM after 24 hrs by immunoblot analysis; type: cell-based
# Outline: (§1)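 Medulloblastoma DAOY cells treated 24 h with PROTACs at 1 μM; CDK6 levels then assessed by immunoblot. Palbociclib at 500 nM and 1 μM as positive control.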
# [5] = molecular target: Protein cereblon/Cyclin-dependent kinase 4 (Homo sapiens, UniProt P11802+Q96SW2); test: Induction of CRBN-mediated CDK4 degradation in human U251 cells after 24 hrs by immunoblot analysis; type: cell-based
# Protein cereblon/Cyclin-dependent kinase 4, sequence (P11802 whole entry): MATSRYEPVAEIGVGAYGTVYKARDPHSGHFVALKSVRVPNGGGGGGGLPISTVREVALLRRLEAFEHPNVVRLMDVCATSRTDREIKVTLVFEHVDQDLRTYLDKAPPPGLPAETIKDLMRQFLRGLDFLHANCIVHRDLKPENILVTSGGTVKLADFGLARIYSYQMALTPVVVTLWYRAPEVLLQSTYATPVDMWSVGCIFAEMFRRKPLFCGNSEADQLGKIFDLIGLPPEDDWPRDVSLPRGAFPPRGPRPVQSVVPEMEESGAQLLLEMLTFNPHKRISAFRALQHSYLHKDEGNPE
# Protein cereblon/Cyclin-dependent kinase 4, sequence (Q96SW2 whole entry): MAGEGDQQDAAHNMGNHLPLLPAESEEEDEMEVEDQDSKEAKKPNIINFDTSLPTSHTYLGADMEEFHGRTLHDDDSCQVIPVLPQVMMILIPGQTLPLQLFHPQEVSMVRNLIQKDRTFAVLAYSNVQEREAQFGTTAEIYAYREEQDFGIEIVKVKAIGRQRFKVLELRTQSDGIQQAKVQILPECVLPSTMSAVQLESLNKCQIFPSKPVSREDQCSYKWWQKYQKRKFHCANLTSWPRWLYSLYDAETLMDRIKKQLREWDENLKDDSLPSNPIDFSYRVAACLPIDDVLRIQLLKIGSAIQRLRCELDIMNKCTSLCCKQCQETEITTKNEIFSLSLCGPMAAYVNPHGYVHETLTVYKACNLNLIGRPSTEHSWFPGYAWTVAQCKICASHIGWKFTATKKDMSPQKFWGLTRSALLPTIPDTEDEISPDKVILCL
# [6] = molecular target: T1, von Hippel-Lindau disease tumor suppressor/Cyclin-dependent kinase 6 (Homo sapiens) (UniProt Q00534+P40337); test: Induction of VHL-mediated CDK6 degradation in human DAOY cells at 1 uM after 24 hrs by immunoblot analysis; type: cell-based; outline: as §1
# T1 sequence (P40337 whole entry, looked up): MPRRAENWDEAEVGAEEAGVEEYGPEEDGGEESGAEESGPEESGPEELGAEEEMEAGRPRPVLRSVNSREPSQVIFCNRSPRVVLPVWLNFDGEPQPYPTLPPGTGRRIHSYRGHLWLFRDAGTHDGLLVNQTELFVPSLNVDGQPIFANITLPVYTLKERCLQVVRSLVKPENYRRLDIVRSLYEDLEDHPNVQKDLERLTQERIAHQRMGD
# T1 sequence (Q00534 whole entry, looked up): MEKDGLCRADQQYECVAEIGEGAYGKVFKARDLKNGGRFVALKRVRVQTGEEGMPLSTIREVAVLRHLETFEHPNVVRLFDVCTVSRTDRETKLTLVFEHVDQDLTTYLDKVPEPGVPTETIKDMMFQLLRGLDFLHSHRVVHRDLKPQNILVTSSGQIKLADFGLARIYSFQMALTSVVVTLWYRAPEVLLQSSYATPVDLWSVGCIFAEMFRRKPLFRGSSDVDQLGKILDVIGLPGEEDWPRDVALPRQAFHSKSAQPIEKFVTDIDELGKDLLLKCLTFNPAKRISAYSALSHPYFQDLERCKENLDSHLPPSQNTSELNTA
# [7] = molecular target: T1, von Hippel-Lindau disease tumor suppressor/Cyclin-dependent kinase 6 (Homo sapiens); test: Induction of VHL-mediated CDK6 degradation in human U251 cells at 1 uM after 24 hrs by immunoblot analysis; type: cell-based
# [8] = molecular target: von Hippel-Lindau disease tumor suppressor/Cyclin-dependent kinase 4 (Homo sapiens) (UniProt P11802+P40337); test: Induction of VHL-mediated CDK4 degradation in human U251 cells at 1 uM after 24 hrs by immunoblot analysis; type: cell-based
# von Hippel-Lindau disease tumor suppressor/Cyclin-dependent kinase 4 (Homo sapiens), sequence (P11802 2-303 limits assumed): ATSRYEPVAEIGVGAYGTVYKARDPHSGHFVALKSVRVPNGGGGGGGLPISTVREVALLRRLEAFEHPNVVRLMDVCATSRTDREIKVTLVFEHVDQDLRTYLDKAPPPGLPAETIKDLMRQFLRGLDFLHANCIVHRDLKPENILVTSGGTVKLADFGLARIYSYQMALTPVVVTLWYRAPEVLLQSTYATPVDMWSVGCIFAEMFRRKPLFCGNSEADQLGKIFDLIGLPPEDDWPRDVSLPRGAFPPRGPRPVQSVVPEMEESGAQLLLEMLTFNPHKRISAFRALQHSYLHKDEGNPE
# von Hippel-Lindau disease tumor suppressor/Cyclin-dependent kinase 4 (Homo sapiens), sequence (P40337 whole entry partner): as the sequence (P40337 whole entry, looked up) above
# [9] = (§2) Antiproliferative activity against human Mino cells after 84 hrs by CCK8 assay; type: functional, cell-based
# Outline: (§3)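 Suspension haematopoietic lines seeded in triplicate in 96-well plates; drug stock added immediately to the final concentrations. After 84 h culture, CCK-8 reagent added and absorbance at OD450 nm read after 2 h incubation.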
# [10] = system: MM1.S; test: Antiproliferative activity against human MM1S cells after 84 hrs by CCK8 assay; type: functional, cell-based; outline: as §3
# [11] = system: JeKo-1; test: Antiproliferative activity against human JeKo1 cells after 84 hrs by CCK8 assay; type: functional, cell-based; outline: as §3
# [12] = system: RPMI-8226; test: Antiproliferative activity against human RPMI8226 cells after 84 hrs by CCK8 assay; type: functional, cell-based; outline: as §3
# [13] = system: HL-60; test: Antiproliferative activity against human HL60 cells after 84 hrs by CCK8 assay; type: functional, cell-based; outline: as §3
# [14] = system: THP-1; test: Antiproliferative activity against human THP1 cells after 84 hrs by CCK8 assay; type: functional, cell-based; outline: as §3
# [15] = molecular target: T2, E3 ubiquitin-protein ligase Mdm2/CDK6 (Homo sapiens) (UniProt Q00987+Q00534); test: Induction of MDM2-mediated CDK6 degradation in human U251 cells at 1 uM after 24 hrs by immunoblot analysis; type: cell-based
# T2 sequence (Q00534 whole entry, looked up): as the sequence (Q00534 whole entry, looked up) above
# T2 sequence (Q00987 whole entry, looked up): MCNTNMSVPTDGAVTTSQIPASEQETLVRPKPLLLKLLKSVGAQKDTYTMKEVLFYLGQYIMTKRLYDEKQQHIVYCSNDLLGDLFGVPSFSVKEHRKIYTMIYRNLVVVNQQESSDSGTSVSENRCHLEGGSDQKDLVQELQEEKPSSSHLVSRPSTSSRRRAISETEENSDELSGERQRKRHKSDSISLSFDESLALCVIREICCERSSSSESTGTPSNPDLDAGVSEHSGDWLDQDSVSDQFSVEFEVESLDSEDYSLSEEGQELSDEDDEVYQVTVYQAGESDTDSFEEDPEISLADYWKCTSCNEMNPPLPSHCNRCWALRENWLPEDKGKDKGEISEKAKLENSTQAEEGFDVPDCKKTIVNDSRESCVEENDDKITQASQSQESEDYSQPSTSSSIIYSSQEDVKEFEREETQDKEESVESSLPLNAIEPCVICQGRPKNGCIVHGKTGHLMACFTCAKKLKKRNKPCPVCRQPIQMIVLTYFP
# [16] = molecular target: T2, E3 ubiquitin-protein ligase Mdm2/CDK6 (Homo sapiens); test: Induction of MDM2-mediated CDK6 degradation in human DAOY cells at 1 uM after 24 hrs by immunoblot analysis; type: cell-based; outline: as §1
# [17] = system: E3 ubiquitin-protein ligase Mdm2/Cyclin-dependent kinase 4 (Homo sapiens); test: Induction of MDM2-mediated CDK4 degradation in human U251 cells at 1 uM after 24 hrs by immunoblot analysis
# [18] = species on record: Homo sapiens; test: as §2; type: functional, cell-based; outline: as §3
smiles,measurement,setting,value
CN(C)C(=O)c1cc2cnc(Nc3ccc(N4CCN(Cc5cn(CCOCCOCCNc6cccc7c6C(=O)N(C6CCC(=O)NC6=O)C7=O)nn5)CC4)cn3)nc2n1C1CCCC1 (configuration not stated),Activity,[1],inactive
CC(=O)c1c(C)c2cnc(Nc3ccc(N4CCN(Cc5cn(CCOCCNC(=O)[C@H](CC(C)C)NC(=O)[C@@H](O)[C@H](N)Cc6ccccc6)nn5)CC4)cn3)nc2n(C2CCCC2)c1=O,Activity,[2],inactive
same,Activity,[3],inactive
same,Activity,[4],inactive
CC(=O)c1c(C)c2cnc(Nc3ccc(N4CCN(Cc5cn(CCCCC#Cc6cccc7c6C(=O)N(C6CCC(=O)NC6=O)C7=O)nn5)CC4)cn3)nc2n(C2CCCC2)c1=O (configuration not stated),DC50,[5],> 0.1 µM
same,DC50,[1],0.0816 µM
CC(=O)c1c(C)c2cnc(Nc3ccc(N4CCN(Cc5cn(CCCCCCc6cccc7c6C(=O)N(C6CCC(=O)NC6=O)C7=O)nn5)CC4)cn3)nc2n(C2CCCC2)c1=O (configuration not stated),DC50,[5],> 0.05 µM
same,DC50,[1],0.0017 µM
CC(=O)c1c(C)c2cnc(Nc3ccc(N4CCN(Cc5cn(CCOCCNC(=O)CCC(=O)N[C@H](C(=O)N6C[C@H](O)C[C@H]6C(=O)NCc6ccc(-c7scnc7C)cc6)C(C)(C)C)nn5)CC4)cn3)nc2n(C2CCCC2)c1=O,Activity,[6],inactive
same,Activity,[7],inactive
same,Activity,[8],inactive
Cc1nc2c(F)cc(-c3nc(Nc4ccc(CN5CCN(Cc6cn(CCOCCOCCNc7cccc8c7C(=O)N(C7CCC(=O)NC7=O)C8=O)nn6)CC5)cn4)ncc3F)cc2n1C(C)C (configuration not stated),DC50,[5],> 0.5 µM
same,DC50,[1],0.13 µM
CC(=O)c1c(C)c2cnc(Nc3ccc(N4CCNCC4)cn3)nc2n(C2CCCC2)c1=O [PALBOCICLIB],IC50,[9],0.045 µM
same,IC50,[10],0.2 µM
same,Activity,[11],Active
same,Activity,[12],Active
same,Activity,[13],Active
same,Activity,[14],Active
CC(=O)c1c(C)c2cnc(Nc3ccc(N4CCN(Cc5cn(CCOCCOCCOCCNC(=O)CCC(=O)N[C@H](C(=O)N6C[C@H](O)C[C@H]6C(=O)NCc6ccc(-c7scnc7C)cc6)C(C)(C)C)nn5)CC4)cn3)nc2n(C2CCCC2)c1=O,Activity,[6],inactive
same,Activity,[7],inactive
same,Activity,[8],inactive
COc1ccc(C2=N[C@H](c3ccc(Cl)cc3)[C@H](c3ccc(Cl)cc3)N2C(=O)N2CCN(CC(=O)NCCOCCOCCOCCn3cc(CN4CCN(c5ccc(Nc6ncc7c(C)c(C(C)=O)c(=O)n(C8CCCC8)c7n6)nc5)CC4)nn3)C(=O)C2)c(OC(C)C)c1,Activity,[15],inactive
same,Activity,[16],inactive
same,Activity,[17],inactive
CC(=O)c1c(C)c2cnc(Nc3ccc(N4CCN(Cc5cn(CCCCCCNc6cccc7c6C(=O)N(C6CCC(=O)NC6=O)C7=O)nn5)CC4)cn3)nc2n(C2CCCC2)c1=O (configuration not stated),DC50,[5],> 0.1 µM
same,DC50,[1],0.0106 µM
CC(=O)c1c(C)c2cnc(Nc3ccc(N4CCN(CC(=O)NCCOCCOCCNc5cccc6c5C(=O)N(C5CCC(=O)NC5=O)C6=O)CC4)cn3)nc2n(C2CCCC2)c1=O (configuration not stated),DC50,[5],> 0.1 µM
same,DC50,[1],0.0242 µM
CCN1C(=O)CCC(N2C(=O)c3cccc(NCCOCCn4cc(CN5CCN(c6ccc(Nc7ncc8c(C)c(C(C)=O)c(=O)n(C9CCCC9)c8n7)nc6)CC5)nn4)c3C2=O)C1=O (configuration not stated),Activity,[18],inactive
same,Activity,[10],inactive
same,Activity,[11],inactive
same,Activity,[12],inactive
same,Activity,[13],inactive
same,Activity,[14],inactive
CN(C)C(=O)c1cc2cnc(Nc3ccc(N4CCN(Cc5cn(CCOCCNc6cccc7c6C(=O)N(C6CCC(=O)NC6=O)C7=O)nn5)CC4)cn3)nc2n1C1CCCC1 (configuration not stated),Activity,[1],inactive
CN(C)C(=O)c1cc2cnc(Nc3ccc(N4CCN(Cc5cn(CCOCCOCCOCCNc6cccc7c6C(=O)N(C6CCC(=O)NC6=O)C7=O)nn5)CC4)cn3)nc2n1C1CCCC1 (configuration not stated),Activity,[1],inactive
CC(=O)c1c(C)c2cnc(Nc3ccc(N4CCN(Cc5cn(CCOCCOCCOCCOCCNC(=O)[C@H](CC(C)C)NC(=O)[C@@H](O)[C@H](N)Cc6ccccc6)nn5)CC4)cn3)nc2n(C2CCCC2)c1=O,Activity,[2],inactive
same,Activity,[3],inactive
same,Activity,[4],inactive
CC(=O)c1c(C)c2cnc(Nc3ccc(N4CCN(Cc5cn(CCOCCOCCOCCOCCNC(=O)CCC(=O)N[C@H](C(=O)N6C[C@H](O)C[C@H]6C(=O)NCc6ccc(-c7scnc7C)cc6)C(C)(C)C)nn5)CC4)cn3)nc2n(C2CCCC2)c1=O,Activity,[6],inactive
same,Activity,[7],inactive
same,Activity,[8],inactive
CC(=O)c1c(C)c2cnc(Nc3ccc(N4CCN(Cc5cn(CCOCCOCCOCCNC(=O)[C@H](CC(C)C)NC(=O)[C@@H](O)[C@H](N)Cc6ccccc6)nn5)CC4)cn3)nc2n(C2CCCC2)c1=O,Activity,[2],inactive
same,Activity,[3],inactive
same,Activity,[4],inactive
COc1ccc(C2=N[C@H](c3ccc(Cl)cc3)[C@H](c3ccc(Cl)cc3)N2C(=O)N2CCN(CC(=O)NCCOCCn3cc(CN4CCN(c5ccc(Nc6ncc7c(C)c(C(C)=O)c(=O)n(C8CCCC8)c7n6)nc5)CC4)nn3)C(=O)C2)c(OC(C)C)c1,Activity,[15],inactive
same,Activity,[16],inactive
same,Activity,[17],inactive
CC(=O)c1c(C)c2cnc(Nc3ccc(N4CCN(CC(=O)NCCOCCNc5cccc6c5C(=O)N(C5CCC(=O)NC5=O)C6=O)CC4)cn3)nc2n(C2CCCC2)c1=O (configuration not stated),DC50,[5],> 0.1 µM
same,DC50,[1],0.0011 µM
Cc1nc2c(F)cc(-c3nc(Nc4ccc(CN5CCN(Cc6cn(CCOCCOCCOCCOCCNc7cccc8c7C(=O)N(C7CCC(=O)NC7=O)C8=O)nn6)CC5)cn4)ncc3F)cc2n1C(C)C (configuration not stated),DC50,[5],> 0.5 µM
same,DC50,[1],0.145 µM
Cc1nc2c(F)cc(-c3nc(Nc4ccc(CN5CCN(Cc6cn(CCOCCNc7cccc8c7C(=O)N(C7CCC(=O)NC7=O)C8=O)nn6)CC5)cn4)ncc3F)cc2n1C(C)C (configuration not stated),DC50,[5],> 0.5 µM
same,DC50,[1],0.0086 µM
CC(=O)c1c(C)c2cnc(Nc3ccc(N4CCN(CCOCCOCCNc5cccc6c5C(=O)N(C5CCC(=O)NC5=O)C6=O)CC4)cn3)nc2n(C2CCCC2)c1=O (configuration not stated),DC50,[5],> 0.05 µM
same,DC50,[1],0.0016 µM
COc1ccc(C2=N[C@H](c3ccc(Cl)cc3)[C@H](c3ccc(Cl)cc3)N2C(=O)N2CCN(CC(=O)NCCOCCOCCn3cc(CN4CCN(c5ccc(Nc6ncc7c(C)c(C(C)=O)c(=O)n(C8CCCC8)c7n6)nc5)CC4)nn3)CC2)c(OC(C)C)c1,Activity,[15],inactive
same,Activity,[16],inactive
same,Activity,[17],inactive
CCN1C(=O)CCC(N2C(=O)c3cccc(NCCOCCOCCn4cc(CN5CCN(c6ccc(Nc7ncc8c(C)c(C(C)=O)c(=O)n(C9CCCC9)c8n7)nc6)CC5)nn4)c3C2=O)C1=O (configuration not stated),Activity,[18],inactive
same,Activity,[10],inactive
same,Activity,[11],inactive
same,Activity,[12],inactive
same,Activity,[13],inactive
same,Activity,[14],inactive
CC(=O)c1c(C)c2cnc(Nc3ccc(N4CCN(Cc5cn(CCOCCOCCNC(=O)[C@H](CC(C)C)NC(=O)[C@@H](O)[C@H](N)Cc6ccccc6)nn5)CC4)cn3)nc2n(C2CCCC2)c1=O,Activity,[2],inactive
same,Activity,[3],inactive
same,Activity,[4],inactive
CC(=O)c1c(C)c2cnc(Nc3ccc(N4CCN(Cc5cn(CCOCCOCCNC(=O)CCC(=O)N[C@H](C(=O)N6C[C@H](O)C[C@H]6C(=O)NCc6ccc(-c7scnc7C)cc6)C(C)(C)C)nn5)CC4)cn3)nc2n(C2CCCC2)c1=O,Activity,[6],inactive
same,Activity,[7],inactive
same,Activity,[8],inactive
